Laboratory results from ChEMBL document CHEMBL1124947, “Cationic antiprotozoal drugs. Trypanocidal activity of 2-(4'-formylphenyl)imidazo[1,2-a]pyridinium guanylhydrazones and related derivatives of quaternary heteroaromatic compounds” (J Med Chem, 1990).

What was measured:
Type in all cases: functional
Mus musculus [1] = experiment: Trypanocidal Activity at I.C.E. value 0.55 when administered perorally.
[2] = system: Trypanosoma brucei rhodesiense; experiment: In Vitro measurement of inhibition of leucine uptake in cell culture of Trypanosoma rhodesiense; conditions: read-out: ID50 (the source's name)
Outline: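 Trypanosomes harvested from infected rats, cultured 3 h with several concentrations of drug, usually 0.1–100 µg/mL. Radiolabeled L-leucine uptake measured. ID50 is the concentration in µg/mL giving 50% inhibition of incorporation.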

[3] = system: Trypanosoma brucei rhodesiense; experiment: In Vitro measurement of inhibition of thymidine uptake in cell culture of Trypanosoma rhodesiense; conditions: read-out: ID50 (the source's name)
Outline: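 Parasites harvested from infected rats and incubated 3 h across a drug concentration series, usually 0.1–100 µg/mL. Incorporation of radiolabeled thymidine measured. ID50 is the concentration (µg/mL) producing 50% inhibition.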

Mus musculus [4] = experiment: Trypanocidal Activity at I.C.E. value 0.87 when administered subcutaneously.
Outline: (§1)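 Mice, in groups of five per dose, were given a standard inoculum of blood-stage T. rhodesiense that is lethal to all untreated controls, then dosed subcutaneously. Usually 11 dose levels were used (2^n × 0.42 mg/kg).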

Mus musculus [5] = experiment: Trypanocidal Activity at I.C.E. value 0.34 when administered subcutaneously.
Outline: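 Blood-stage T. rhodesiense infection came from a standard inoculum lethal to all untreated mice. Drug was given by subcutaneous injection to groups of five mice. Survival beyond 30 days counted as cure. […] Sub-curative doses scored 0, and data were normalized at each dose.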

Mus musculus [6] = experiment: Trypanocidal Activity at I.C.E. value >0.3 when administered perorally.
Mus musculus [7] = experiment: Trypanocidal Activity at I.C.E. value 0.85 when administered subcutaneously.; outline: as §1
Mus musculus [8] = experiment: Trypanocidal Activity at I.C.E. value 0.59 when administered perorally.
Mus musculus [9] = experiment: Trypanocidal Activity at I.C.E. value 0.89 when administered subcutaneously.; outline: as §1
Mus musculus [10] = experiment: Trypanocidal Activity at I.C.E. value 0.19 when administered perorally.
Mus musculus [11] = experiment: Trypanocidal Activity at I.C.E. value 0.64 when administered subcutaneously.; outline: as §1

COc1ccc2n(c1)cc(-c1ccc(/C=N/NC(=N)N)cc1)[n+]2C.Cc1ccc(S(=O)(=O)O)cc1.Cc1ccc(S(=O)(=O)[O-])cc1
CD50 (Mus musculus [1]): 6.6 mg/kg | IC50 [2]: 4.3 µg/mL | IC50 [3]: 5.9 µg/mL | CD50 (Mus musculus [4]): 0.4 mg/kg

Br.CC/N=C(\NCC)N/N=C/C=C/c1ccc(-c2cn3ccccc3[n+]2C)cc1.[Br-]
CD50 (Mus musculus [5]): 13 mg/kg | CD50 (Mus musculus [6]): 53 mg/kg

C[n+]1c(-c2ccc(/C=N/NC(=N)NO)cc2)cn2ccccc21.Cc1ccc(S(=O)(=O)O)cc1.Cc1ccc(S(=O)(=O)[O-])cc1
CD50 (Mus musculus [7]): 0.8 mg/kg | CD50 (Mus musculus [8]): 6.6 mg/kg

C[n+]1c(/C=C/c2ccc(/C=N/NC(=N)N)cc2)cn2ccccc21.Cc1ccc(S(=O)(=O)O)cc1.Cc1ccc(S(=O)(=O)[O-])cc1
IC50 [2]: 9.3 µg/mL | CD50 (Mus musculus [9]): 0.1 mg/kg | IC50 [3]: 2.7 µg/mL

Br.C[n+]1c(COc2ccc(/C=N/NC3=NCCCN3)cc2)cn2cc(C(F)(F)F)ccc21.[Br-]
CD50 (Mus musculus [10]): 106 mg/kg | IC50 [2]: 0.5 µg/mL | IC50 [3]: 0.4 µg/mL | CD50 (Mus musculus [11]): 1.6 mg/kg
